Our source for the Activity, viability and IC50 values is ChEMBL document CHEMBL3414565, “Discovery of novel AHLs as potent antiproliferative agents” (Eur J Med Chem, 2015).

The subject of experiment [1] is MCF7. Briefly: Induction of apoptosis in human MCF7 cells assessed as late apoptotic cells at 4 uM after 24 hrs by annexin V-FITC/propidium iodide staining-based flow cytometry (reference value: 2.1%). Type of experiment: functional. The essentials: (§1)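 MCF-7 cells were plated at 5.0 × 10^6 cells/mL and held 12 or 24 h at 37 °C. Exponentially growing cells then received complete medium (blank) or compound at 0, 2, 4 or 8 for 12 or 24 h. Harvested cells were stained with Annexin V-FITC/PI and analysed by flow cytometry. Quadrants were scored as live, early apoptotic (annexin+/PI−), late apoptotic (double positive) and damaged (PI+ only).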

Experiment [2] has as its system MCF7. Briefly: Induction of apoptosis in human MCF7 cells assessed as necrotic cells at 4 uM after 24 hrs by annexin V-FITC/propidium iodide staining-based flow cytometry (reference value: 6.2%). Type of experiment: functional. A digest of the protocol: as §1
For orientation: Flow cytometry measures light scatter and fluorescence of single cells or particles in a stream.

For experiment [3], the system named is MCF7. Briefly: Induction of apoptosis in human MCF7 cells assessed as viable cells at 4 uM after 24 hrs by annexin V-FITC/propidium iodide staining-based flow cytometry (reference value: 87.1%). Particulars: MCF7, 24 h, read-out: Activity. It counts as functional. A digest of the protocol:
as §1

The subject of experiment [4] is MCF7. Briefly: Induction of apoptosis in human MCF7 cells assessed as necrotic cells at 8 uM after 24 hrs by annexin V-FITC/propidium iodide staining-based flow cytometry (reference value: 6.2%). Type of experiment: functional. The essentials:
as §1

For experiment [5], the system named is MCF7. Briefly: Cell cycle arrest in human MCF7 cells assessed as accumulation at S phase at 2 uM after 12 hrs by propidium iodide staining-based flow cytometry (reference value: 26.65%). It counts as functional.
For experiment [6], the system named is MCF7. As to the kind of experiment: Cell cycle arrest in human MCF7 cells assessed as accumulation at G2/M phase at 2 uM after 12 hrs by propidium iodide staining-based flow cytometry (reference value: 16.53%). Type of experiment: functional.
The test system of experiment [7] is MCF7. As to the kind of experiment: Cell cycle arrest in human MCF7 cells assessed as accumulation at G1/G0 phase at 4 uM after 12 hrs by propidium iodide staining-based flow cytometry (reference value: 60.51%). It counts as functional.
Experiment [8] deals with MCF7. As to the kind of experiment: Cell cycle arrest in human MCF7 cells assessed as accumulation at S phase at 8 uM after 12 hrs by propidium iodide staining-based flow cytometry (reference value: 26.65%). It counts as functional.
For experiment [9], the system named is MCF7. Briefly: Cell cycle arrest in human MCF7 cells assessed as accumulation at G2/M phase at 8 uM after 12 hrs by propidium iodide staining-based flow cytometry (reference value: 16.53%). It counts as functional.
For experiment [10], the system named is MCF7. Briefly: Cell cycle arrest in human MCF7 cells assessed as accumulation at S phase at 2 uM after 24 hrs by propidium iodide staining-based flow cytometry (reference value: 40.08%). It counts as functional.
Experiment [11] deals with MCF7. Briefly: Cell cycle arrest in human MCF7 cells assessed as accumulation at G2/M phase at 2 uM after 24 hrs by propidium iodide staining-based flow cytometry (reference value: 16.27%). It counts as functional.
Experiment [12] has as its system MCF7. As to the kind of experiment: Cell cycle arrest in human MCF7 cells assessed as accumulation at S phase at 4 uM after 24 hrs by propidium iodide staining-based flow cytometry (reference value: 40.08%). It counts as functional.
In experiment [13] the test system is MCF7. Briefly: Cell cycle arrest in human MCF7 cells assessed as accumulation at G2/M phase at 4 uM after 24 hrs by propidium iodide staining-based flow cytometry (reference value: 16.27%). Type of experiment: functional.
Experiment [14] has as its system MCF7. As to the kind of experiment: Cell cycle arrest in human MCF7 cells assessed as accumulation at S phase at 8 uM after 24 hrs by propidium iodide staining-based flow cytometry (reference value: 40.08%). Type of experiment: functional.
Another experiment deals with MGC-803. Briefly: Cytotoxicity against human MGC803 cells after 72 hrs by MTT assay. It counts as functional, cell-based. The following applies: MGC-803, 72 h. A digest of the protocol: (§2)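 Cells were grown in RPMI1640 and seeded at 5 × 10^3 cells/well, then left 24 h at 37 °C. Medium was replaced with fresh medium holding a range of compound concentrations, from 10 mM DMSO stocks with final DMSO at most 0.1%. Exposure lasted 72 h. MTT (5 mg/mL) was added for 4 h at 37 °C, formazan was dissolved in DMSO and A570 was read. IC50 came from dose-response curves as mean ± SD of three independent experiments.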
(Tetrazolium assays rely on reduction of a dye to a coloured formazan, in cell work by metabolically active cells.)

The next experiment deals with SMMC-7721. Briefly: Cytotoxicity against human SMMC7721 cells after 72 hrs by MTT assay. Type of experiment: functional, cell-based. Particulars: SMMC-7721, 72 h. A digest of the protocol: as §2
A short description of experiment [15]: Cytotoxicity against human GES-1 cells after 72 hrs by MTT assay. It counts as cell-based. Particulars: GES1, 72 h.
Experiment [16] has as its system MCF7. Briefly: Induction of apoptosis in human MCF7 cells assessed as necrotic cells at 2 uM after 12 hrs by annexin V-FITC/propidium iodide staining-based flow cytometry (reference value: 4.7%). It counts as functional. A digest of the protocol: as §1
The test system of experiment [17] is MCF7. As to the kind of experiment: Induction of apoptosis in human MCF7 cells assessed as early apoptotic cells at 4 uM after 12 hrs by annexin V-FITC/propidium iodide staining-based flow cytometry (reference value: 7.2%). Type of experiment: functional. The essentials: as §1
Experiment [18] relates to MCF7. As to the kind of experiment: Induction of apoptosis in human MCF7 cells assessed as late apoptotic cells at 8 uM after 12 hrs by annexin V-FITC/propidium iodide staining-based flow cytometry (reference value: 2.7%). It counts as functional. The essentials:
as §1

The IC50 is the concentration at which inhibition is half-maximal. High values mean weaker potency, low ones greater potency. Consider `O=C(CSC(=S)N[C@H]1CCOC1=O)Nc1ccc(C(=O)/C=C/c2ccccc2Cl)cc1`, for which the Activity with MCF7 [1] was 3%; in the experiment on MCF7 [2], 4.1%; with MCF7 [4], 4.8%; in the experiment with MCF7 [5], 23.92%; in the experiment with MCF7 [6], 18.26%; in the experiment on MCF7 [7], 58.39%. Moreover, the Activity in the experiment on MCF7 [8] worked out at 25.84%; in the experiment on MCF7 [9] it was 33.6%; in the experiment with MCF7 [10] it was 32.7%; in the experiment on MCF7 [11], 26.69%; with MCF7 [12] it was 20.43%; in the experiment with MCF7 [13], 47.37%. Besides, the Activity worked out at 33.39% with MCF7 [14], 4.9% in the experiment with MCF7 [16], 14.7% in the experiment on MCF7 [17] and 1.6% in the experiment with MCF7 [18]. Besides, the viability at 4 µM with MCF7 [3] was determined as 69.3%. For the same compound, the IC50 in the experiment on MGC-803 turned out to be 12.3 µM; with SMMC-7721, 20.4 µM; in [15] it was 23.5 µM.
